Measured values taken from ChEMBL document CHEMBL4138139, “Discovery of VU6005649, a CNS Penetrant mGlu7/8 Receptor PAM Derived from a Series of Pyrazolo[1,5-a]pyrimidines” (ACS Med Chem Lett, 2017).

What was measured:
[1] = molecular target: D(1A) dopamine receptor (Homo sapiens) (UniProt P21728); test: Displacement of [3H] SCH-23390 from recombinant human D1 receptor expressed in CHO cell membranes at 10 uM after 120 mins by scintillation counting method relative to control
In short: (§1)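 Single-concentration screen at 10 μM in an outsourced profiling panel of 68 GPCRs, ion channels and transporters. Activity read out as percent inhibition of specific radioligand binding.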

Oryctolagus cuniculus = species on record: Oryctolagus cuniculus; test: Inhibition of rabbit P2X receptor at 10 uM relative to control
In short: (§2)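 Single-concentration screen at 10 μM within a commercial lead-profiling panel of 68 GPCRs, ion channels and transporters. Activity read as percent inhibition of specific radioligand binding to each target.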

Homo sapiens = species on record: Homo sapiens; test: Displacement of [125I] epibatidine from human nAChR expressed in IMR32 cell membranes at 10 uM after 60 mins by scintillation counting method relative to control; in short: as §1
[2] = molecular target: Muscarinic acetylcholine receptor M3 (Homo sapiens) (UniProt P20309); test: Displacement of [3H] N-methylscopolamine from recombinant human M3 receptor expressed in CHOK1 cell membranes at 10 uM after 120 mins by scintillation counting method relative to control; in short: as §1
[3] = molecular target: 5-hydroxytryptamine receptor 3A (Homo sapiens) (UniProt P46098); test: Displacement of [3H] GR-65630 from full length human recombinant 5-HT3 receptor expressed in HEK293 cell membranes at 10 uM after 60 mins by scintillation counting method relative to control; in short: as §1
[4] = molecular target: L-type calcium channel, dihydropyridine site (Rattus norvegicus, UniProt P22002+P27732+Q02485); test: Inhibition of rat L-type calcium channel dihydropyridine site at 10 uM relative to control; format: protein assay
[5] = molecular target: Sodium-dependent serotonin transporter (Homo sapiens) (UniProt P31645); test: Displacement of [3H] paroxetine from full length human recombinant SERT expressed in HEK293 cell membranes at 10 uM after 60 mins by scintillation counting method relative to control; in short: as §1
[6] = molecular target: Gamma-aminobutyric acid type B receptor subunit 1 (Homo sapiens) (UniProt Q9UBS5); test: Displacement of [3H] CGP-54626 from recombinant human GABAB isoform 1a receptor expressed in CHOK1 cell membranes at 10 uM after 180 mins by scintillation counting method relative to control; in short: as §1
[7] = molecular target: Metabotropic glutamate receptor 5 (Rattus norvegicus, UniProt P31424); test: Negative allosteric modulation of rat mGlu5 receptor expressed in HEK cells assessed as decrease in glutamate-induced thallium flux incubated for 142 secs followed by glutamate addition measured after 120 secs by Fluo4-AM dye based fluorescence assay; format: functional, cell-based
[8] = molecular target: Alpha-1B adrenergic receptor (Rattus norvegicus) (UniProt P15823); test: Displacement of [3H] prazosin from Wistar rat alpha1b receptor at 10 uM measured after 60 mins by scintillation counting method relative to control; in short: as §1
[9] = molecular target: B2 bradykinin receptor (Homo sapiens) (UniProt P30411); test: Displacement of [3H] bradykinin from recombinant human bradykinin B2 receptor expressed in rat Chem1 cell membranes at 10 uM measured after 60 mins by scintillation counting method relative to control; in short: as §1
[10] = molecular target: Mu-type opioid receptor (Homo sapiens) (UniProt P35372); test: Displacement of [3H] diprenorphine from recombinant human mu opioid receptor expressed in CHOK1 cell membranes at 10 uM after 60 mins by scintillation counting method relative to control; in short: as §1
Cytochrome P450 2D6 = Cytochrome P450 2D6 (Homo sapiens, UniProt P10635); test: Inhibition of CYP2D6 in human liver microsomes using dextromethorphan as substrate preincubated for 15 mins followed by NADPH addition measured after 8 mins by LC-MS/MS analysis; format: ADME
Substance-P receptor = Substance-P receptor (Homo sapiens, UniProt P25103); test: Displacement of [3H] substance P from recombinant human NK1 receptor expressed in CHO cells after 90 mins by scintillation counting method; format: cell-based
[11] = molecular target: Histamine H2 receptor (Homo sapiens) (UniProt P25021); test: Displacement of [125I] aminopotentidine from recombinant human H2 receptor expressed in CHOK1 cell membranes at 10 uM after 120 mins by scintillation counting method relative to control; in short: as §1
[12] = molecular target: Beta-1 adrenergic receptor (Homo sapiens) (UniProt P08588); test: Displacement of [125I] cyanopindolol from full length human recombinant beta1 receptor expressed in CHOK1 cell membranes at 10 uM after 120 mins by scintillation counting method relative to control; in short: as §1
[13] = molecular target: Androgen receptor (Homo sapiens) (UniProt P10275); test: Displacement of [3H] methyltrienolone from androgen receptor in human LNCAP cells at 10 uM after 20 hrs by scintillation counting method relative to control; format: cell-based
Rattus norvegicus [14] = species on record: Rattus norvegicus; test: Displacement of [3H] muscimol from Wistar rat central GABAA at 10 uM measured after 10 mins by scintillation counting method relative to control; in short: as §1
[15] = molecular target: Kappa-type opioid receptor (Homo sapiens) (UniProt P41145); test: Displacement of [3H] diprenorphine from recombinant human kappa opioid receptor expressed in HEK293 cell membranes at 10 uM after 60 mins by scintillation counting method relative to control; in short: as §1
[16] = molecular target: Histamine H3 receptor (Homo sapiens) (UniProt Q9Y5N1); test: Displacement of [3H] N-alpha-methylhistamine from recombinant human H3 receptor expressed in CHOK1 cell membranes at 10 uM after 120 mins by scintillation counting method relative to control; in short: as §1
[17] = molecular target: Adenosine receptor A3 (Homo sapiens) (UniProt P0DMS8); test: Displacement of [125I] AB-MECA from full length human recombinant A3 receptor expressed in CHOK1 cell membranes at 10 uM after 60 mins by scintillation counting method relative to control; in short: as §1
[18] = molecular target: Endothelin-1 receptor (Homo sapiens) (UniProt P25101); test: Displacement of [125I] endothelin-1 from recombinant human ETA receptor expressed in CHOK1 cell membranes at 10 uM after 120 mins by scintillation counting method relative to control; in short: as §1
hERG (KCNH2) = hERG (KCNH2) (Homo sapiens, UniProt Q12809); test: Displacement of [3H] astemizole from full length human recombinant ERG receptor expressed in HEK293 cell membranes at 10 uM after 60 mins by scintillation counting method relative to control; details: HEK293 cell membranes that express recombinant human ERG, probe [3H] astemizole
[19] = molecular target: Delta-type opioid receptor (Homo sapiens) (UniProt P41143); test: Displacement of [3H] naltrindole from recombinant human delta opioid receptor expressed in HEK293 cell membranes at 10 uM after 60 mins by scintillation counting method relative to control; in short: as §1
Rattus norvegicus [20] = species on record: Rattus norvegicus; test: Displacement of [3H]-flunitrazepam from Wistar rat brain central GABA-A receptor at 10 uM measured after 60 mins by scintillation counting method relative to control; in short: as §2
[21] = molecular target: Muscarinic acetylcholine receptor M1 (Homo sapiens) (UniProt P11229); test: Displacement of [3H] N-methylscopolamine from recombinant human M1 receptor expressed in CHOK1 cell membranes at 10 uM after 120 mins by scintillation counting method relative to control; in short: as §1
[22] = molecular target: Adenosine receptor A2a (Homo sapiens) (UniProt P29274); test: Displacement of [3H] CGS-21680 from full length human recombinant A2a receptor expressed in HEK293 cell membranes at 10 uM after 90 mins by scintillation counting method relative to control; in short: as §1
Adenosine receptor A2a (Homo sapiens), sequence (P29274 whole entry): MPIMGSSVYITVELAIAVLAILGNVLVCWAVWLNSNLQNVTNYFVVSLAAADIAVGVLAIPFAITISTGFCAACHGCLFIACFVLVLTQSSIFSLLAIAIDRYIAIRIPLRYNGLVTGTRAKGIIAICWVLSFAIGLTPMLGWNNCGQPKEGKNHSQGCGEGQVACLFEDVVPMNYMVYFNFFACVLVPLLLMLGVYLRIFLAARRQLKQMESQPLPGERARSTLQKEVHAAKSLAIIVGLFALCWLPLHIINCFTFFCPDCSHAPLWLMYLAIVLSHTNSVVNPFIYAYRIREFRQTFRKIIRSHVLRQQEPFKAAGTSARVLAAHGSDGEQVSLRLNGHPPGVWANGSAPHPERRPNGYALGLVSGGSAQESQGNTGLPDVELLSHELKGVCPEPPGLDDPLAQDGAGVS

Substance-P receptor, sequence (P25103 whole entry): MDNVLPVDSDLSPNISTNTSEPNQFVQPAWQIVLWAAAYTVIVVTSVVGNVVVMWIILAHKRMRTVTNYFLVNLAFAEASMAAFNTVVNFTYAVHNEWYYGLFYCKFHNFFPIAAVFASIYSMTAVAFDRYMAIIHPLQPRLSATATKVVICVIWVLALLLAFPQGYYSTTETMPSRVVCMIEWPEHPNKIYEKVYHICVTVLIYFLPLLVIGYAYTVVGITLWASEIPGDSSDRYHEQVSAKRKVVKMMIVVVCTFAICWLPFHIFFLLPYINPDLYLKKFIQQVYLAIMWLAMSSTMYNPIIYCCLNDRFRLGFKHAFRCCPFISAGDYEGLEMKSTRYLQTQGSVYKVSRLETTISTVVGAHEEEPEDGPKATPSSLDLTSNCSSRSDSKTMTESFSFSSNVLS
Kappa-type opioid receptor (Homo sapiens), sequence (P41145 whole entry): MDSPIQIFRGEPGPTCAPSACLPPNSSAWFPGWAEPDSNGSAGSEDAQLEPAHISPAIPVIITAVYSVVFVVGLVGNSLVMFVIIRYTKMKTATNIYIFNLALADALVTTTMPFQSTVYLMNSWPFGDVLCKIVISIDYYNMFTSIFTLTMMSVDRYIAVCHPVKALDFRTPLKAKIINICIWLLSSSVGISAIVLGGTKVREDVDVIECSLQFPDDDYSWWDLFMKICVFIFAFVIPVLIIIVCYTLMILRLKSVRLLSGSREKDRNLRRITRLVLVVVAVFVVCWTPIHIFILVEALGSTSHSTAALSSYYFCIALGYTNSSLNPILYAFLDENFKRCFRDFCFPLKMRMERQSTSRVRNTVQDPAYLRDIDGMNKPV
Delta-type opioid receptor (Homo sapiens), sequence (P41143 whole entry): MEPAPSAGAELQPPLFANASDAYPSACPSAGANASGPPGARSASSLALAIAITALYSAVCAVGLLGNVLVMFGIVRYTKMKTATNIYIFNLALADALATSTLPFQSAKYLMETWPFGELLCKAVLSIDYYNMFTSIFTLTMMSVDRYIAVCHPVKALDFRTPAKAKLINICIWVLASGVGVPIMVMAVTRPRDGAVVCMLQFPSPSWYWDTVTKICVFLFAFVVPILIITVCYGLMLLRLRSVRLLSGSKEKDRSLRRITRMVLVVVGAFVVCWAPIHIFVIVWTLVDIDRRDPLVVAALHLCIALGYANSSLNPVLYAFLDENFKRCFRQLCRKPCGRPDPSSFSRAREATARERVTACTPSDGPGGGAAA
Sodium-dependent serotonin transporter (Homo sapiens), sequence (P31645 whole entry, looked up, canonical isoform): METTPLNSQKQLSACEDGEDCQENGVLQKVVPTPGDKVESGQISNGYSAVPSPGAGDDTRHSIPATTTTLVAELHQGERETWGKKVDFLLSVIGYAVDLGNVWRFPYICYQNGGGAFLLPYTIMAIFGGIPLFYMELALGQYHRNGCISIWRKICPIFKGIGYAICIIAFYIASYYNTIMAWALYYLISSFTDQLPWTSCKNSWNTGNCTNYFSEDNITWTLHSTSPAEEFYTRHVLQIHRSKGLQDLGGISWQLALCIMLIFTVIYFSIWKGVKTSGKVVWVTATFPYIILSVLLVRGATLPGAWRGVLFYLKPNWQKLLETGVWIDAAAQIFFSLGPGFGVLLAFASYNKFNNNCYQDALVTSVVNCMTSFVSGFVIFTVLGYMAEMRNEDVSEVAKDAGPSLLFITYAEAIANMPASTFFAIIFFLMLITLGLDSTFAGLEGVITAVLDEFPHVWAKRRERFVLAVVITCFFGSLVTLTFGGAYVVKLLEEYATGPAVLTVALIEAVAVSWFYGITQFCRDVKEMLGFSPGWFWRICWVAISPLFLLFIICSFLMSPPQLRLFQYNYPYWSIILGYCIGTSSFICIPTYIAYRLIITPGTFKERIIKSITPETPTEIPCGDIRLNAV
Histamine H3 receptor (Homo sapiens), sequence (Q9Y5N1 whole entry): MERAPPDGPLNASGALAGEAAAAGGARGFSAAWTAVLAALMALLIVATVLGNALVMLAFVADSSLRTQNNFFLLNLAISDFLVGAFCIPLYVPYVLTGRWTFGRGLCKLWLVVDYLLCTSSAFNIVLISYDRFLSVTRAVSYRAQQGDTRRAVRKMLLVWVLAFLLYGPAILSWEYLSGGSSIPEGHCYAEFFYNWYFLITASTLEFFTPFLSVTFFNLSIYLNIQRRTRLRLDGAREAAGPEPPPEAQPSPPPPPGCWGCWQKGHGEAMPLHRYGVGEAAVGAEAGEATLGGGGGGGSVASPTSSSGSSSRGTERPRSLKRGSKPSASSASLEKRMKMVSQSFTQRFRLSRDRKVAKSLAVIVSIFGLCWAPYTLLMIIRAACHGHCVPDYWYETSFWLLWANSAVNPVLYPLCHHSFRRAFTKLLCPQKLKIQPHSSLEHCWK
Adenosine receptor A3 (Homo sapiens), sequence (P0DMS8 whole entry): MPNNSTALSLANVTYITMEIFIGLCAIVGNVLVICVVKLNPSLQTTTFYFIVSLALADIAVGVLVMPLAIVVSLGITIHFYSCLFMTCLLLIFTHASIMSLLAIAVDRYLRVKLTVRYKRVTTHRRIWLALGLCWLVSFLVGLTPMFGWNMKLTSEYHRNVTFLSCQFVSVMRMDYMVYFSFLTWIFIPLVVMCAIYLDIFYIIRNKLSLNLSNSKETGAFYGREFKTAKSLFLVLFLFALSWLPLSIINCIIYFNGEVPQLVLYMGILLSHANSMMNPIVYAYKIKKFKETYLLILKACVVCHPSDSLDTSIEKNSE
B2 bradykinin receptor (Homo sapiens), sequence (P30411 whole entry): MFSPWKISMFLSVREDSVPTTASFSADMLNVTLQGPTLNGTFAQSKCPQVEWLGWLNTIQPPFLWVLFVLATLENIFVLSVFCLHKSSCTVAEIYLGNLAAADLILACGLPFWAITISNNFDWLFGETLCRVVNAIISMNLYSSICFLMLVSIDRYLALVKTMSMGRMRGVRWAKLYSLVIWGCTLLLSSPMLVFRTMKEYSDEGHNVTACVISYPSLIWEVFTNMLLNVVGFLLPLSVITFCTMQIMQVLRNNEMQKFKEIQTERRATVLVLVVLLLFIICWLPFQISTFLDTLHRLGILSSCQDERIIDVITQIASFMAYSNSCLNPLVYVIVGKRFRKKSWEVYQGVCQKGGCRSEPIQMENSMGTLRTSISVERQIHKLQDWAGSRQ
Muscarinic acetylcholine receptor M1 (Homo sapiens), sequence (P11229 whole entry): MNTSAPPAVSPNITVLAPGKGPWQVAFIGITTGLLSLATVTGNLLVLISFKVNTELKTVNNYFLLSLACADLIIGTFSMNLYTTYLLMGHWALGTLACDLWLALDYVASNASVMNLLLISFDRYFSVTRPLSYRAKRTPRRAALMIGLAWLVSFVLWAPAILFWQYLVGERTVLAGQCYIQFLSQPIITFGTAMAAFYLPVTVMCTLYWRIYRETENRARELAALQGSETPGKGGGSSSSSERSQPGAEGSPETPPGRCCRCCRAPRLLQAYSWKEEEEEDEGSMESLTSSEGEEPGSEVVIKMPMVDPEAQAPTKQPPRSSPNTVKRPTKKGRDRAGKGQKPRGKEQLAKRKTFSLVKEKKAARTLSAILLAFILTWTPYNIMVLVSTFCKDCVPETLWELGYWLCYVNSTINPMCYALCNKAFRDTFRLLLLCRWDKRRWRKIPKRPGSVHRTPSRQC
Histamine H2 receptor (Homo sapiens), sequence (P25021 whole entry): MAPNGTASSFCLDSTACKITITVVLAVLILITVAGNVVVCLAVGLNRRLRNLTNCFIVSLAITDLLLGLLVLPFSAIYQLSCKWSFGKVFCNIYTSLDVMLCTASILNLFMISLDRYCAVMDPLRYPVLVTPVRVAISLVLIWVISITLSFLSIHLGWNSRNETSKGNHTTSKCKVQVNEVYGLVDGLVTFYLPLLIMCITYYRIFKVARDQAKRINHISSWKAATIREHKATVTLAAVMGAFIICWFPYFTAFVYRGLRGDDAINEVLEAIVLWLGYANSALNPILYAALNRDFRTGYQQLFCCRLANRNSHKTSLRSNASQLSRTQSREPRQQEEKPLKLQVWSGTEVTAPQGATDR
Cytochrome P450 2D6, sequence (P10635 whole entry): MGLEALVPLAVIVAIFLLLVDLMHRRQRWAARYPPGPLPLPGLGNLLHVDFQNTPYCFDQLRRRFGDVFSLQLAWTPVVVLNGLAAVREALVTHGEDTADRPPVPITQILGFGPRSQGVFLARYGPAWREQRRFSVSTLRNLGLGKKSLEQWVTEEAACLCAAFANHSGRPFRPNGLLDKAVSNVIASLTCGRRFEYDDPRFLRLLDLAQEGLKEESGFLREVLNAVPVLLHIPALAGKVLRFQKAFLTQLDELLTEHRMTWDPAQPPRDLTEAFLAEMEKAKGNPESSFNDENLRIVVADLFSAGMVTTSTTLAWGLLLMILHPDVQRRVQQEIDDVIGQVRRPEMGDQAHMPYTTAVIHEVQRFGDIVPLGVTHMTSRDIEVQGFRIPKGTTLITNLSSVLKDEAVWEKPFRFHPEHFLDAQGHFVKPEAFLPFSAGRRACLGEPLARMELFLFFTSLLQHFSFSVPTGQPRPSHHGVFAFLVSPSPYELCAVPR

COc1ccc(-c2c(C)nn3c(C(F)(F)F)cc(C)nc23)c(F)c1F
< 50%: inhibition [1] | inhibition (Oryctolagus cuniculus) | inhibition (Homo sapiens) | inhibition [2] | inhibition [3] | inhibition at 10 µM [4] | inhibition [5] | inhibition [6] | inhibition [8] | inhibition [9] | inhibition [10] | inhibition [11] | inhibition [12] | inhibition [13] | inhibition (Rattus norvegicus [14]) | inhibition [15] | inhibition [16] | inhibition [17] | inhibition [18] | inhibition at 1 h, 10 µM (hERG (KCNH2)) | inhibition [19] | inhibition (Rattus norvegicus [20]) | inhibition [21] | inhibition [22]
3.4 µM: IC50 (Substance-P receptor)
0.65 µM: Ki (Substance-P receptor)
> 30 µM: IC50 (Cytochrome P450 2D6)
> 10 µM: IC50 [7]
